{"source": "ChEMBL document CHEMBL1122694", "about": "“Steroidogenesis inhibitors. 1. Adrenal inhibitory and interceptive activity of trilostane and related compounds” (1984)", "key": {"Rattus norvegicus [1]": {"test_system": "Rattus norvegicus", "experiment": "Effect of compound on plasma level of corticosterone in ACTH treated pseudopregnant rats when administered orally", "type": "functional", "settings": "po, read-out: MED", "method_in_brief": "(§1)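 Pseudopregnant rats stimulated with ACTH; single oral dose, groups of seven rats. Plasma progesterone and corticosterone measured; MED in mg/kg po is the single dose giving a significant (p < 0.01) fall versus stimulated control levels.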"}, "Rattus norvegicus [2]": {"test_system": "Rattus norvegicus", "experiment": "Minimum effective dose for 100% interruption of pregnancy in rat when compound was administered perorally", "type": "functional", "method_in_brief": "(§2)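 Pregnant rats given a single oral dose on day 10 of pregnancy, seven rats per group. MED, in mg/kg po, is the minimum dose giving 100% interruption of pregnancy.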"}, "Rattus norvegicus [3]": {"test_system": "Rattus norvegicus", "experiment": "Effect of compound on plasma level of progesterone in ACTH treated pseudopregnant rats when administered orally", "type": "functional", "settings": "po, read-out: MED", "method_in_brief": "as §1"}, "Monkey [4]": {"test_system": "Monkey", "experiment": "Effect of compound on plasma level of cortisol in ACTH treated rhesus monkey when administered orally", "type": "functional", "settings": "Cercopithecidae, in Macaca mulatta, po, read-out: MED"}, "Monkey [5]": {"test_system": "Monkey", "experiment": "Effective dose for interruption of pregnancy in greater than 90% of the monkeys", "type": "functional, Cercopithecidae", "method_in_brief": "(§3)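 Pregnant monkeys dosed once daily on days 50–54 of pregnancy; group size two to six or more monkeys. Effective dose, in mg per monkey per day, is the dose interrupting pregnancy in more than 90% of monkeys.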"}, "Rattus norvegicus [6]": {"test_system": "Rattus norvegicus", "experiment": "Minimum effective dose for 100% interruption of pregnancy in rat when compound was administered perorally; IN-Inactive", "type": "functional, organism-based", "method_in_brief": "as §2"}, "Monkey [7]": {"test_system": "Monkey", "experiment": "Effective dose for interruption of pregnancy in greater than 90% of the monkeys; IN-Inactive", "type": "functional, organism-based", "settings": "Cercopithecidae", "method_in_brief": "as §3"}}, "note": "The source made the active and inactive calls. The rule behind the calls is not given here."}
{"smiles": "CC12CC[C@H]3[C@@H](CC[C@@]45OC4(C)C(=O)[C@H](C#N)CC35C)[C@@H]1CCC2O", "note": "(stereo partly specified)", "values": [{"measurement": "minimal effective dose", "setting": "Rattus norvegicus [1]", "result": 50, "unit": "mg/kg"}, {"measurement": "MED10", "setting": "Rattus norvegicus [2]", "result": 125, "unit": "mg/kg"}, {"measurement": "minimal effective dose", "setting": "Rattus norvegicus [3]", "result": 5, "unit": "mg/kg"}, {"measurement": "minimal effective dose", "setting": "Monkey [4]", "result": 250, "unit": "mg/kg"}, {"measurement": "MED90", "setting": "Monkey [5]", "result": ">500", "unit": "mg monkey-1 day-1"}]}
{"smiles": "CC12CC[C@H]3[C@@H](CC[C@@]45OC4C(=O)[C@H](C#N)CC35C)[C@@H]1CCC2O", "note": "(stereo partly specified)", "values": [{"measurement": "minimal effective dose", "setting": "Rattus norvegicus [1]", "result": 50, "unit": "mg/kg"}, {"measurement": "MED10", "setting": "Rattus norvegicus [2]", "result": 500, "unit": "mg/kg"}, {"measurement": "minimal effective dose", "setting": "Rattus norvegicus [3]", "result": 500, "unit": "mg/kg"}, {"measurement": "minimal effective dose", "setting": "Monkey [4]", "result": 10, "unit": "mg/kg"}, {"measurement": "MED90", "setting": "Monkey [5]", "result": 1000, "unit": "mg monkey-1 day-1"}]}
{"smiles": "CC12CC[C@H]3[C@@H](CC[C@@]45OC4C(=O)CCC35C)[C@@H]1CCC2O", "note": "(stereo partly specified)", "values": [{"measurement": "MED10", "setting": "Rattus norvegicus [6]", "result": "inactive"}]}
{"smiles": "CC1C[C@H]2[C@@H]3CCC(O)C3(C)CC[C@@H]2C2(C)C[C@@H](C#N)C(=O)C3O[C@]132", "note": "(stereo partly specified)", "values": [{"measurement": "MED10", "setting": "Rattus norvegicus [2]", "result": 12, "unit": "mg/kg"}, {"measurement": "MED90", "setting": "Monkey [5]", "result": 500, "unit": "mg monkey-1 day-1"}]}
{"smiles": "CC12CCC3C(CC[C@@]45OC4c4oncc4CC35C)C1CC[C@]2(C)O", "note": "(stereo partly specified)", "values": [{"measurement": "MED10", "setting": "Rattus norvegicus [2]", "result": ">500", "unit": "mg/kg"}]}
{"smiles": "CC1(C)C(=O)[C@H](C#N)CC2(C)C1=CCC1C2CCC2(C)C1CC[C@]2(C)O", "note": "(stereo partly specified)", "values": [{"measurement": "MED10", "setting": "Rattus norvegicus [2]", "result": 6, "unit": "mg/kg"}, {"measurement": "MED90", "setting": "Monkey [7]", "result": "inactive"}]}
{"smiles": "CC12CC[C@H]3[C@@H](CC[C@]45OC4C(=O)[C@@H](C#N)CC35C)[C@@H]1CCC2O", "note": "(stereo partly specified)", "values": [{"measurement": "MED10", "setting": "Rattus norvegicus [6]", "result": "inactive"}]}
{"smiles": "CC12CCC3C(CC[C@@]45OC4c4oncc4CC35C)C1CCC2O", "note": "(stereo partly specified)", "values": [{"measurement": "MED10", "setting": "Rattus norvegicus [2]", "result": ">500", "unit": "mg/kg"}]}
{"smiles": "CC1(C)C2=CCC3C(CCC4(C)C3CC[C@]4(C)O)C2(C)Cc2cnoc21", "note": "(stereo partly specified)", "values": [{"measurement": "MED10", "setting": "Rattus norvegicus [2]", "result": 25, "unit": "mg/kg"}, {"measurement": "MED90", "setting": "Monkey [5]", "result": ">1000", "unit": "mg monkey-1 day-1"}]}
{"smiles": "CC1CC2C3CCC(O)C3(C)CCC2C2(C)Cc3cnoc3C3O[C@]132", "note": "(stereo partly specified)", "values": [{"measurement": "MED10", "setting": "Rattus norvegicus [2]", "result": ">500", "unit": "mg/kg"}]}
{"smiles": "CC12CCC3C(CC[C@@]45OC4(C)c4oncc4CC35C)C1CCC2O", "note": "(stereo partly specified)", "values": [{"measurement": "MED10", "setting": "Rattus norvegicus [2]", "result": ">500", "unit": "mg/kg"}]}
{"smiles": "CC12O[C@]13CC[C@@H]1[C@H](CCC4(C)[C@H]1CC[C@]4(C)O)C3(C)C[C@@H](C#N)C2=O", "note": "(stereo partly specified)", "values": [{"measurement": "minimal effective dose", "setting": "Rattus norvegicus [1]", "result": 20, "unit": "mg/kg"}, {"measurement": "MED10", "setting": "Rattus norvegicus [2]", "result": 50, "unit": "mg/kg"}, {"measurement": "minimal effective dose", "setting": "Rattus norvegicus [3]", "result": 20, "unit": "mg/kg"}, {"measurement": "minimal effective dose", "setting": "Monkey [4]", "result": 250, "unit": "mg/kg"}, {"measurement": "MED90", "setting": "Monkey [5]", "result": 250, "unit": "mg monkey-1 day-1"}]}
{"smiles": "CC12CC[C@H]3[C@@H](CC[C@@]45OC4C(=O)[C@H](C#N)CC35C)[C@@H]1CC[C@]2(C)O", "note": "(stereo partly specified)", "values": [{"measurement": "minimal effective dose", "setting": "Rattus norvegicus [1]", "result": 50, "unit": "mg/kg"}, {"measurement": "MED10", "setting": "Rattus norvegicus [2]", "result": 500, "unit": "mg/kg"}, {"measurement": "minimal effective dose", "setting": "Rattus norvegicus [3]", "result": 500, "unit": "mg/kg"}, {"measurement": "minimal effective dose", "setting": "Monkey [4]", "result": 10, "unit": "mg/kg"}, {"measurement": "MED90", "setting": "Monkey [5]", "result": 250, "unit": "mg monkey-1 day-1"}]}
{"smiles": "CC12CC[C@H]3[C@@H](CCC4CC(=O)[C@H](C#N)CC43C)[C@@H]1CCC2O", "note": "(stereo partly specified)", "values": [{"measurement": "MED10", "setting": "Rattus norvegicus [6]", "result": "inactive"}]}
{"smiles": "CC12C[C@@H](C#N)C(=O)C=C1CCC1C2CCC2(C)C(O)CCC12", "note": "(stereo partly specified)", "values": [{"measurement": "MED10", "setting": "Rattus norvegicus [2]", "result": 1000, "unit": "mg/kg"}]}
{"smiles": "CC12O[C@]13CCC1C(CCC4(C)C1CC[C@]4(C)O)C3(C)Cc1cnoc12", "note": "(stereo partly specified)", "values": [{"measurement": "MED10", "setting": "Rattus norvegicus [2]", "result": 192, "unit": "mg/kg"}, {"measurement": "MED90", "setting": "Monkey [7]", "result": "inactive"}]}
